Bioassay records: PubChem BioAssay, several laboratories
HMGR II inh – inhibitors of class II HMG-CoA reductase from Enterococcus faecalis | purified E. faecalis HMGR, NADPH absorbance 340 nm kinetic | AID 1066 | 0.41% of 190,000 active | inhibition, % at 10 µM;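 active means inhibition above a set limit, the median over all tested compounds plus 3 SD, cut at about 9.5% in these data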;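 further: enzyme runs in reverse so mevalonate oxidation gives rising NADPH absorbance; 0% = complete reaction with DMSO and 100% = background rate lacking mevalonate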
PMI act satM6P – activators of human phosphomannose isomerase at near-saturating mannose 6-phosphate; coupled PMI enzyme assay, resazurin fluorescence, 20 min; stronger effect = higher value; 1 = untreated enzyme, 0 = substrate-free blank; activation factor at 20 µM; 0.34% of 190,000 active; AID 1216;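 active means activation factor of 2 or more at 20 µM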
Target sequence (P34949 whole entry, looked up): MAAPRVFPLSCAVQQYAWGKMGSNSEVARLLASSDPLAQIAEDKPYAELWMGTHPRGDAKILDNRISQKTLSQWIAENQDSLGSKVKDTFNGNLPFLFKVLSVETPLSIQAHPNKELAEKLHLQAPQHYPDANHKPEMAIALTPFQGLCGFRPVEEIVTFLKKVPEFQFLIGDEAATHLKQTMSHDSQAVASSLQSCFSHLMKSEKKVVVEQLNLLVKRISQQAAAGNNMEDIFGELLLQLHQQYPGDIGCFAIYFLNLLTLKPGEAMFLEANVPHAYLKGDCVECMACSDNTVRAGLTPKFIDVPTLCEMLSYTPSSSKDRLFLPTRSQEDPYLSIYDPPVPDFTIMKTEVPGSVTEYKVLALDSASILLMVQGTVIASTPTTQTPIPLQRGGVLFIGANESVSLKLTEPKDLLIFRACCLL
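Test system: Human PMI in coupled enzyme assay | Input: 15 ng/mL PMI | Medium: HEPES-buffered pH 7.4 with magnesium and detergent | Compound: One concentration, 20 µM, in 1% DMSO | Incubation: Enzyme reaction with compound 20 min at room temperature | Detection: Diaphorase-driven resazurin-to-resorufin fluorescence, excitation 544, emission 590 nm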
PMI act – increases human mannose-6-phosphate isomerase activity. P34949. purified human PMI, coupled resazurin fluorescence, 20 min; stronger effect = higher value; 1 = vehicle control, 0 substrate-free wells. activation factor at 20 µM. 0.005% of 190,000 active. AID 1214;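 active means activation factor of 2 or more at 20 µM, relative to plate controls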
Rad51 HR inh – blocks human Rad51 in homologous recombination. Q06609. hRad51 DNA strand exchange, fluorescence dequenching. inhibition, % at 10 µM. 0.085% of 200,000 active;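 active means inhibition above 40% at the single screening dose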;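 further: 0% = DMSO control wells and 100% = blanks with heterologous ssDNA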
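Material: Human Rad51 nucleoprotein filaments preassembled on unlabelled ssDNA | Also added: Labelled 47-mer dsDNA for strand exchange | Dosing: Single dose, 10 µM final compound | Schedule: 30-min compound preincubation and 15-min exchange, both room temperature | Technique: Fluorescence dequenching at 485/520 nm | Measure: Percent inhibition relative to plate controls and blanks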
m-calpain inh – inhibitors of pig calpain II; purified calpain II, fluorogenic peptide substrate, 30 min; 0.37% of 220,000 active; inhibition, % at 16 µM;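 active means inhibition above about 50%, limit read from the data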
Active calls of the source: *; i = inactive; nt = not tested or not shown. Rows were chosen to be rich in hits. Some 1.1% of all compounds tested hit in one or more screens of this group.

SMILES	HMGR II inh	PMI act satM6P	PMI act	Rad51 HR inh	m-calpain inh
CCc1ccc2nc(NC(=O)c3ccc(N4C(=O)CCC4=O)cc3)sc2c1	nt	nt	nt	15	-29
COc1ccc(Cl)cc1NC(=O)c1nc2nc(C)cc(C(F)F)n2n1	3	1	1	2	-48
O=C1Nc2cc(S(=O)(=O)N3CCCC3)ccc2N2CCCC12 (stereo not given)	-2	2*	1.3	2	-62
CC(OC(=O)CC(NC(=O)c1ccccc1Cl)c1ccccc1)C(=O)Nc1cccc(Cl)c1Cl (stereo not given)	-4	0.9	0.8	19	31
CN(C)C(=O)c1cn(-c2ccccc2)nc1-c1cc2ccccc2o1	-2	2.5*	1.6	-7	-18
O=[N+]([O-])c1ccc(Oc2cccc(F)c2)c2ccncc12	0	1	0.9	-21	51*
CN1CCS/C1=C\C=C1/SC(=S)N(CC(=O)O)C1=O	-6	0.8	1	i	64*
Cc1cccc(N/N=C/c2ccccc2O)c1	1	2.8*	1.7	1	0
O=C(c1cc(COc2c(F)cccc2F)on1)N1CCC(c2ccccc2Cl)C1 (stereo not given)	-7	0.8	0.8	nt	55*
COc1ccc(Br)cc1C(=O)Nc1cccc(-c2nnc(-c3ccco3)o2)c1	nt	nt	nt	-2	nt
OCCC1CN(Cc2cccs2)CCN1Cc1ccccc1 (stereo not given)	15*	1.2	1.1	2	-10
Cc1sc(-n2c(C)cc(C=O)c2C)c(C(=O)O)c1C	-3	1	1	5	-44
CC(=O)c1ccccc1OC(=O)CCN1C(=O)c2ccccc2C1=O	13*	1	1.1	12	-25
O=C(N/N=C1/CCCc2ccccc21)c1cc([N+](=O)[O-])cc([N+](=O)[O-])c1	-6	0.9	0.9	-5	74*
S=C(Nc1ccc(Cl)cc1Cl)Nc1ccccc1Oc1ccccc1	-2	1	1	-3	0
CCOC(=O)Cn1c(=O)n(CC(=O)OCC)c2ccccc21	-5	0.9	0.9	-18	13
Cc1ccc(CC(=O)Nc2ccc(F)c([N+](=O)[O-])c2)cc1C	-6	1	1.1	-1	20
O=C(N/N=C/c1cc([N+](=O)[O-])ccc1O)C12CC3CC(CC(C3)C1)C2	13*	1.3	1.3	2	-25
Cc1ccc(OCC(O)CN2C(=O)NC(C)(C)C2=O)cc1 (stereo not given)	14*	0.9	1	-6	-22
O=C(c1ccc(Cl)c([N+](=O)[O-])c1)N1CCN(c2ccccn2)CC1	-3	1	1.1	6	7
CCCCC(=O)Nc1ccc(C(=O)c2ccccc2)cc1	-2	0.9	1	-7	53*
Cc1cccc(NC(=O)CN2C(=O)N/C(=C/c3cc(C)n(-c4cccnc4)c3C)C2=O)c1	4	1.1	1.1	3	51*
CC(C)CCC(O)(CCC(C)C)C(=O)NNc1ccccc1	4	0.9	0.9	nt	6
O=C(CCCC(=O)OCC(F)(F)C(F)F)Nc1ccccc1F	3	1	0.9	3	-19
CCOC(=O)C(NC(C)=O)(Nc1ccc(S(=O)(=O)Nc2onc(C)c2C)cc1)C(F)(F)F (stereo not given)	-8	1.1	1.1	2	14
SMILES	HMGR II inh	PMI act satM6P	PMI act	Rad51 HR inh	m-calpain inh
COc1ccc(OC)c(N(CC(=O)N2CCN(c3cc(Cl)ccc3C)CC2)S(C)(=O)=O)c1	-7	0.9	0.8	-4	57*
COc1ccc(C(=S)N2CCN(c3ccccc3C)CC2)cc1	nt	nt	nt	19	30
CN1CCc2c(sc3nc(NN)n(Cc4ccccc4)c(=O)c23)C1	nt	nt	nt	-17	-11
Cc1cc(C)n2nc(SCc3nnc(SCc4ccccc4C)s3)nc2n1	-1	1	1	-2	0
COC(=O)C(NNc1ccccc1)(NC(=O)c1ccc(F)cc1)C(F)(F)F (stereo not given)	3	1.9	1.2	-4	-14
CCN1CCN(C2=CC3=CC(=C(C#N)C#N)CCC3CC2)CC1 (stereo not given)	-4	0.4	0.7	i	61*
CCOC(=O)Cn1c(C)cc(=O)c2cccc(C)c21	12*	0.9	1	0	3
CCc1nnc(NCC(=O)N2CCc3ccccc32)s1	2	2.2*	1.1	3	-209
Nc1ccc(C(=O)N/N=C/c2sc(N3CCOCC3)nc2-c2ccccc2)cc1	2	1.2	1.1	0	-81
Cc1[nH]c2ccccc2c1C(=O)CSC(=S)N1CCCCC1	-1	0.8	0.9	nt	4
O=C(O)CCCNC(=O)OCc1ccccc1	0	1.1	1	-10	6
NC(=O)C1CCN(C(=O)CN2CCCc3ccccc32)CC1	3	2*	1.5	-3	-1
O=C(NCCc1csc(-c2ccccc2)n1)c1ccc(Br)o1	-11	0.8	0.8	2	-5
CC/C(=N/O)c1cnnc(SC)n1	-1	0.9	0.9	0	20
O=C1CCc2ccccc2N1	nt	nt	nt	1	-1
COc1ccc(C2=Nn3c(nnc3-c3ccco3)SC2)cc1	0	1.2	1.2	9	51*
CCCCSc1nc(C)[nH]c1[N+](=O)[O-]	0	2*	1.7	6	-3
OCCC1CN(Cc2cnc(-c3ccccc3)s2)CCN1Cc1ccccc1 (stereo not given)	0	1	1	34	-14
Cc1cccc(C(=O)NC(CC(=O)O)c2ccc(OC3CCCC3)cc2)c1[N+](=O)[O-] (stereo not given)	-3	1.1	1.2	44*	-17
O=C(CN1C(=O)c2ccccc2S1(=O)=O)Nc1ccc(S(=O)(=O)N2CCCCC2)cc1	0	0.9	0.9	73*	-23
O=C1c2cccc3cccc(c23)C(=O)N1CCN1CCN(C(=S)Nc2ccc(Cl)cc2)CC1	-1	1	1	1	54*
CC(=O)N1CCCc2cc(S(=O)(=O)N3CCc4ccccc4C3)ccc21	4	0.9	0.9	2	25
CCOC(=O)N1CCN(C(=O)c2ccc(NC(=O)CC)cc2)CC1	-3	1	0.9	4	2
N#Cc1ccccc1OCC(=O)NC(=O)NCc1ccco1	nt	nt	nt	14	-19
Cn1c(=S)ccc2ccccc21	0	2.3*	1.8	-2	-5
CN(CCC1CCCCO1)C(=O)CCc1nnc(C2CCCCC2)o1 (stereo not given)	-8	1	1	1	-13
